Measured values from ChEMBL document CHEMBL2439973, “Discovery of VU0409106: A negative allosteric modulator of mGlu5 with activity in a mouse model of anxiety” (Bioorg Med Chem Lett, 2013).

Key:
[1] = molecular target: Muscarinic acetylcholine receptor M3 (Homo sapiens) (UniProt P20309); experiment: Displacement of [3H]-N-Methylscopolamine from human recombinant muscarinic M3 receptor expressed in CHO-K1 cells at 10 uM relative to control; format: cell-based
Method in brief: (§1)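 Tested once at 10 μM in a commercial radioligand binding panel of 68 GPCRs, ion channels, kinases and transporters. Activity is given as displacement of each radioligand relative to control.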

[2] = molecular target: Delta-type opioid receptor (Homo sapiens) (UniProt P41143); experiment: Displacement of [3H]-Naltrindole from human recombinant delta opioid receptor expressed in HEK293 cells at 10 uM relative to control; format: cell-based; method in brief: as §1
[3] = molecular target: Neuropeptide Y receptor type 1 (Homo sapiens) (UniProt P25929); experiment: Displacement of [125I]-Peptide YY from neuropeptide Y Y1 receptor in human SK-N-MC cells at 10 uM relative to control; format: cell-based; method in brief: as §1
[4] = molecular target: Muscarinic acetylcholine receptor M2 (Homo sapiens) (UniProt P08172); experiment: Displacement of [3H]-N-Methylscopolamine from human recombinant muscarinic M2 receptor expressed in CHO-K1 cells at 10 uM relative to control; format: cell-based; method in brief: as §1
[5] = molecular target: Histamine H2 receptor (Homo sapiens) (UniProt P25021); experiment: Displacement of [125I]-Aminopotentidine from human recombinant histamine H2 receptor expressed in CHO-K1 cells at 10 uM relative to control; format: cell-based; method in brief: as §1
[6] = molecular target: 5-hydroxytryptamine receptor 1A (Homo sapiens) (UniProt P08908); experiment: Displacement of [3H]-8-OH-DPAT from human recombinant 5-HT1A receptor expressed in CHO-K1 cells at 10 uM relative to control; format: cell-based; method in brief: as §1
[7] = molecular target: Endothelin receptor type B (Homo sapiens) (UniProt P24530); experiment: Displacement of [125I]-Endothelin-1 from human recombinant ETB receptor expressed in CHO-K1 cells at 10 uM relative to control; format: cell-based; method in brief: as §1
Rattus norvegicus = species on record: Rattus norvegicus; experiment: Displacement of [125I]-Triiodothyronine from thyroid hormone receptor in rat liver at 10 uM relative to control; method in brief: as §1
[8] = molecular target: Acetylcholine receptor subunit alpha (Homo sapiens) (UniProt P02708); experiment: Displacement of [125I]-alpha-Bungarotoxin from nicotinic acetylcholine alpha1 receptor bungarotoxin binding site in human RD cells at 10 uM relative to control; format: cell-based; method in brief: as §1
[9] = molecular target: Beta-2 adrenergic receptor (Homo sapiens) (UniProt P07550); experiment: Displacement of [3H]-CGP-12177 from human recombinant adrenergic beta2 receptor expressed in CHO cells at 10 uM relative to control; format: cell-based; method in brief: as §1
[10] = molecular target: Glutamate NMDA receptor (Rattus norvegicus) (UniProt P35439+Q00959+Q00960+Q00961+Q62645+Q8VHN2+Q9R1M7); experiment: Displacement of [3H]-CGP-39653 from NMDA receptor agonist binding site in rat cerebral cortex at 10 uM relative to control; format: tissue-based; method in brief: as §1
Mus musculus = species on record: Mus musculus; experiment: Displacement of [125I]-Interleukin-1beta from IL-1 receptor in mouse 3T3-SWISS cells at 10 uM relative to control; format: cell-based; method in brief: as §1
[11] = molecular target: Adenosine receptor A3 (Homo sapiens) (UniProt P0DMS8); experiment: Displacement of [125I]-AB-MECA from human recombinant adenosine A3 receptor expressed in CHO-K1 cells at 10 uM relative to control; format: cell-based; method in brief: as §1
[12] = molecular target: B1 bradykinin receptor (Homo sapiens) (UniProt P46663); experiment: Displacement of [3H]-(Des-Arg10)-Kallidin from bradykinin B1 receptor in human IMR90 cells at 10 uM relative to control; format: cell-based; settings: IMR-90; method in brief: as §1
[13] = molecular target: 5-hydroxytryptamine receptor 2B (Homo sapiens) (UniProt P41595); experiment: Displacement of [3H]-Lysergic acid diethylamide from human recombinant 5-HT2B receptor expressed in CHO-K1 cells at 10 uM relative to control; format: cell-based; method in brief: as §1
[14] = Ratio of drug level in brain to plasma in CD-1 mouse at 10 mg/kg, ip by LC-MS/MS analysis; format: ADME, organism-based; parameters: dose 10 mg/kg, route intraperitoneal; settings: brain and plasma, read-out: BPR

Chain of Muscarinic acetylcholine receptor M2 (Homo sapiens) (P08172 whole entry): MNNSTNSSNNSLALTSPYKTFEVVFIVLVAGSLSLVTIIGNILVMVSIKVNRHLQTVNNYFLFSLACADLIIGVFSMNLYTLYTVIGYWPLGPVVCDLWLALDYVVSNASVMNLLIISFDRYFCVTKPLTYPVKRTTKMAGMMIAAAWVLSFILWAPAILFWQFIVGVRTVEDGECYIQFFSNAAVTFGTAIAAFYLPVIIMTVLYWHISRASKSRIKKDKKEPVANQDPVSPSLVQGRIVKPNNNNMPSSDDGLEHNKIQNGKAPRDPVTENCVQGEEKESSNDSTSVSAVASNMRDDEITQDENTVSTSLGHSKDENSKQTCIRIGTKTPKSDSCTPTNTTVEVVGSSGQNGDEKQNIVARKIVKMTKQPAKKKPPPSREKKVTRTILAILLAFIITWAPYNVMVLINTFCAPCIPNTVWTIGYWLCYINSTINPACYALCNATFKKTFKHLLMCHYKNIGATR
Chain of 5-hydroxytryptamine receptor 1A (Homo sapiens) (P08908 whole entry): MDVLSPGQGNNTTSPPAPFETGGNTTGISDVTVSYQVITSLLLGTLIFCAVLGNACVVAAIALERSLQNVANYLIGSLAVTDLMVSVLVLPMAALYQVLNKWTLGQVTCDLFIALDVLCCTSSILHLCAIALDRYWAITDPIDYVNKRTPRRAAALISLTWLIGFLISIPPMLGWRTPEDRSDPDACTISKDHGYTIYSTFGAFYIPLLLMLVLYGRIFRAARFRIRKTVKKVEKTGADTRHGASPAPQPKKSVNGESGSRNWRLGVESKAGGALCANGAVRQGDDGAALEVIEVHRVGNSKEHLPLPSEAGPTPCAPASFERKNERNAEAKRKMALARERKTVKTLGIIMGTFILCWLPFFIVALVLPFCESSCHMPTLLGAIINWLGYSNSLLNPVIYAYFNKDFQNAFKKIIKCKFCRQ
Chain of Delta-type opioid receptor (Homo sapiens) (P41143 whole entry): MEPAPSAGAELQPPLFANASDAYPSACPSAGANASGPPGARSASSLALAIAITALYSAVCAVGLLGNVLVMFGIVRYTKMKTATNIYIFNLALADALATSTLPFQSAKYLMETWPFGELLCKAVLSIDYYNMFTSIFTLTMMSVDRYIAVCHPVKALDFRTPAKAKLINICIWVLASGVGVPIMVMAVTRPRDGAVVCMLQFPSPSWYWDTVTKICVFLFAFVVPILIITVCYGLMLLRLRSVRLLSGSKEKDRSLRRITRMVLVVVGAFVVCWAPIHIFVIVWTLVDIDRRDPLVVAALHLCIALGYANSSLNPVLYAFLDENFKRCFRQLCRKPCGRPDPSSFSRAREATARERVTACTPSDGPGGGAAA
Chain of B1 bradykinin receptor (Homo sapiens) (P46663 whole entry): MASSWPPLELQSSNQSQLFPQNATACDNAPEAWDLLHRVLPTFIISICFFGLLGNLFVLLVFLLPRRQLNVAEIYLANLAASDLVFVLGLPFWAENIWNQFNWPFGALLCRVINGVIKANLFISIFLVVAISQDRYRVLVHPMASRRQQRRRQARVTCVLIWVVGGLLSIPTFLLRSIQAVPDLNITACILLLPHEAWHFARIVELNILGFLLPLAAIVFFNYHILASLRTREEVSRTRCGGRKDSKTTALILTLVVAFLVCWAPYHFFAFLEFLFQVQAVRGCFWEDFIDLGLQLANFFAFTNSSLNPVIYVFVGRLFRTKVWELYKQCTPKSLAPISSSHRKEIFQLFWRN
Chain of Muscarinic acetylcholine receptor M3 (Homo sapiens) (P20309 whole entry, looked up): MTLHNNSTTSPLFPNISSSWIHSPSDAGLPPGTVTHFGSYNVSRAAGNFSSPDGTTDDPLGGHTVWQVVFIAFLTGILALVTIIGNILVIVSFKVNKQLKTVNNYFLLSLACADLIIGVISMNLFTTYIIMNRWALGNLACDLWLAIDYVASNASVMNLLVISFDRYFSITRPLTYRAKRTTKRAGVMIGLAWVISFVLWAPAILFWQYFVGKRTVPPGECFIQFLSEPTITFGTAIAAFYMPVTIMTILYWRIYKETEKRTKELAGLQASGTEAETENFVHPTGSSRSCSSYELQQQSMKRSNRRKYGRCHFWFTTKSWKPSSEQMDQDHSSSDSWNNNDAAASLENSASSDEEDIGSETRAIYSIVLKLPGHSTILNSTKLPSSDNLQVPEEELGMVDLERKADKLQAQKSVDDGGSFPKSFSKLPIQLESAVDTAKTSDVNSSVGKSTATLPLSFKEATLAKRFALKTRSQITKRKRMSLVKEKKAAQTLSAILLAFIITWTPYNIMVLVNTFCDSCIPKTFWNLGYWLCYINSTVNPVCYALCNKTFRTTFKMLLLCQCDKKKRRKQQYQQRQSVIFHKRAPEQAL
Chain of Histamine H2 receptor (Homo sapiens) (P25021 whole entry): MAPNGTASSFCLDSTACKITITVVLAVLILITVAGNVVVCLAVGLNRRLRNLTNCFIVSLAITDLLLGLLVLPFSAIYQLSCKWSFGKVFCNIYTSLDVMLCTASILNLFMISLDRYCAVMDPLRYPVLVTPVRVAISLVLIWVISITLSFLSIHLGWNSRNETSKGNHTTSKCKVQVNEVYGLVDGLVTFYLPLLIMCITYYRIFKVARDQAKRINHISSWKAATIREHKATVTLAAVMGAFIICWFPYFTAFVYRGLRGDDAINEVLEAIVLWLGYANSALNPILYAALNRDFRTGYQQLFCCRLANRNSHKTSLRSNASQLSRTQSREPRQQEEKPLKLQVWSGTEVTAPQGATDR
Chain of 5-hydroxytryptamine receptor 2B (Homo sapiens) (P41595 whole entry): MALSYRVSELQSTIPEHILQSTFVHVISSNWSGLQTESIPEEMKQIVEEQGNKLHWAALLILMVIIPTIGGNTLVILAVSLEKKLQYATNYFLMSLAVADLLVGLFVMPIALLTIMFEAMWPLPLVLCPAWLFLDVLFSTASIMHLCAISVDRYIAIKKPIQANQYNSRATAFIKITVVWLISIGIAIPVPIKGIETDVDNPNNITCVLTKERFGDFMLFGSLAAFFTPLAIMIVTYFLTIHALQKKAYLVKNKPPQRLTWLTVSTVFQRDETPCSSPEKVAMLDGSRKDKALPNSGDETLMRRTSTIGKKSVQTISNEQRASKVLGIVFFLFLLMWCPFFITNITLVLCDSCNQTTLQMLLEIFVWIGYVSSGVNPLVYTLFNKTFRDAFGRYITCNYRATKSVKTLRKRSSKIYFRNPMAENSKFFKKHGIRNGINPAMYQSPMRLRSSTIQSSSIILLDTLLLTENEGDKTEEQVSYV
Chain of Adenosine receptor A3 (Homo sapiens) (P0DMS8 whole entry): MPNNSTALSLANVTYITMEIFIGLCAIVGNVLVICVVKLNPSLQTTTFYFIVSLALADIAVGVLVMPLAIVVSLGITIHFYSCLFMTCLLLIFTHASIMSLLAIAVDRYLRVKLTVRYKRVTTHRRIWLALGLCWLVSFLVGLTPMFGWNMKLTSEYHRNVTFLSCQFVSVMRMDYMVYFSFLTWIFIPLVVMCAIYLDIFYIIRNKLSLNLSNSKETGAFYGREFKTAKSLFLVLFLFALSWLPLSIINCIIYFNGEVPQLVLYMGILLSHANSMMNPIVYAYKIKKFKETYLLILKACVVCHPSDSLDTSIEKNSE
Chain of Neuropeptide Y receptor type 1 (Homo sapiens) (P25929 whole entry): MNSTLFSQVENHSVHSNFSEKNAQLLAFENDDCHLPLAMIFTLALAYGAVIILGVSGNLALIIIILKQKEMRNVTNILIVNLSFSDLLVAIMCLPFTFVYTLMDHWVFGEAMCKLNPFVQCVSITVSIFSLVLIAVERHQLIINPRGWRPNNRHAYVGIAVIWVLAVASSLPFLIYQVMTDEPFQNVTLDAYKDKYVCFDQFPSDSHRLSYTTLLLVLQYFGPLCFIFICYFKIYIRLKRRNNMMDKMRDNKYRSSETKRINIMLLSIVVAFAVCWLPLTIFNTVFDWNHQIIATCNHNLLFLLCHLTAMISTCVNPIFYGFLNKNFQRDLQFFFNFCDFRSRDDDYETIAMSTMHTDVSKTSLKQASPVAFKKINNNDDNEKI
Chain of Acetylcholine receptor subunit alpha (Homo sapiens) (P02708 whole entry): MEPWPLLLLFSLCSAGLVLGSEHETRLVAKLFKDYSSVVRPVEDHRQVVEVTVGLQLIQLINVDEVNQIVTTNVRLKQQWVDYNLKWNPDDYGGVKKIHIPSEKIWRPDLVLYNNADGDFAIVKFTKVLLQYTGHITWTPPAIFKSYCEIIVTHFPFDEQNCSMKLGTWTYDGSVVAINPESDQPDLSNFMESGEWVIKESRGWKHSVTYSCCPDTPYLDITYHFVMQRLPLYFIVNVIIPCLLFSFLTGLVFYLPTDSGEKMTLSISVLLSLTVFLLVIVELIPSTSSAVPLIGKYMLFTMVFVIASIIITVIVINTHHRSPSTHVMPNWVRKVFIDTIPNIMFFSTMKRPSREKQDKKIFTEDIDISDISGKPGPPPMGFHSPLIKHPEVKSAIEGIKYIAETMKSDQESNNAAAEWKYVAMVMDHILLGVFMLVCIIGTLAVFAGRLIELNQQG
Chain of Endothelin receptor type B (Homo sapiens) (P24530 whole entry): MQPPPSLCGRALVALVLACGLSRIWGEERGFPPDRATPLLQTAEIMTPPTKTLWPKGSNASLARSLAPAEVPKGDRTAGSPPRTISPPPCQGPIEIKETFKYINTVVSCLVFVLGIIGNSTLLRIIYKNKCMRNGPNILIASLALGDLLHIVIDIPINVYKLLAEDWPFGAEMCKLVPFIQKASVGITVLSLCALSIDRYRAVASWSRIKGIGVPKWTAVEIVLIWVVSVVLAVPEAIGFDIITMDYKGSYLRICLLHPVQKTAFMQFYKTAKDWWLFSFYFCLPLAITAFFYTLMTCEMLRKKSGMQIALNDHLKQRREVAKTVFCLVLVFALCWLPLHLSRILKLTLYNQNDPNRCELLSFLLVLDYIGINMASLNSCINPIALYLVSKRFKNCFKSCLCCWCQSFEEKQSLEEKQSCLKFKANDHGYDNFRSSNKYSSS

`Cc1csc(NC(=O)c2cc(F)cc(Oc3cncnc3)c2)n1` gave an inhibition [1] of over 35%, an inhibition [2] of over 35% and an inhibition [3] of over 35%. The inhibition [4] was over 35%, the inhibition [5] was over 35% and the inhibition [6] was over 35%. The inhibition [7] was over 35%, the inhibition (Rattus norvegicus) was over 35% and the inhibition [8] was over 35%. The inhibition [9] was over 35%, the inhibition [10] was over 35% and the inhibition (Mus musculus) was over 35%. The inhibition [11] was over 35%, the inhibition [12] was over 35% and the inhibition [13] was over 35%. It also gave a Kp [14] of 0.99.
